Laboratory results from ChEMBL document CHEMBL5724801, “EUbOPEN Chemogenomics Library - Multiplex” (2024).
Several values for one entry are separate records, joined by “and”; a condition that tells them apart may be missing. Equal values may be shown once.

Test system: U2OS
Assay: Multiplex assay against U2OS
Type: toxicity, cell-based
Details: human
Procedure, shortened: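 Hoechst33342, BioTracker Green Microtubule Cytoskeleton Dye, MitoTracker Red and Annexin V Alexa Fluor 680 were added to live cells at seeding, and imaging on a CQ1 microscope at 37°C and 5% CO2 followed compound addition. Gating by CellPathfinder machine learning separated cells into Hoechst high-intensity objects or normal cells, then normal cells into healthy, pyknosed or fragmented nuclei, then pyknosed cells into mitotic or apoptotic. Per cents of healthy-nucleus cells are reported for the tubulin, mitochondrial-mass and membrane-permeability phenotypes.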

[1] = 12 h, 1 µM, compound concentration 1 uM
[2] = 12 h, 10 µM, compound concentration 10 uM
[3] = 24 h, 1 µM, compound concentration 1 uM
[4] = 24 h, 10 µM, compound concentration 10 uM
[5] = 48 h, 1 µM, compound concentration 1 uM
[6] = 48 h, 10 µM, compound concentration 10 uM

Compound: CCOC(=O)c1cnn(-c2ccc(NC(=O)C(Cl)=C(Cl)Cl)cc2)c1C(F)(F)F
- Population Apoptotic (%) [1]: 35.29% and 57.89%
- Population Fragmented Nuclei (%) [1]: 2.52% and 2.35%
- Population Healthy Nuclei (%) [1]: 88.92% and 86.47%
- Population Hoechst High Intensity Objects (%) [1]: 0%
- Population Membrane Permeable-Phenotype (%) [1]: 0.57% and 2.72%
- Population Mitochondria Different-Phenotype (%) [1]: 0.85% and 4.76%
- Population Mitotic Cells (%) [1]: 64.71% and 42.11%
- Population Normal (%) [1]: 100%
- Population Pyknosed Nuclei (%) [1]: 8.56% and 11.18%
- Population Tubulin-Different-Phenotype (%) [1]: 0.57% and 0%
- Total Cell Count [1]: 397 and 170
- Population Apoptotic (%) [2]: 21.96% and 33.6%
- Population Fragmented Nuclei (%) [2]: 2.71% and 4.35%
- Population Healthy Nuclei (%) [2]: 8.13% and 5.07%
- Population Hoechst High Intensity Objects (%) [2]: 0%
- Population Membrane Permeable-Phenotype (%) [2]: 11.11% and 28.57%
- Population Mitotic Cells (%) [2]: 78.04% and 66.4%
- Population Normal (%) [2]: 100%
- Population Pyknosed Nuclei (%) [2]: 89.16% and 90.58%
- Population Tubulin-Different-Phenotype (%) [2]: 25.93% and 14.29%
- Total Cell Count [2]: 332 and 138
- Population Apoptotic (%) [3]: 36.07% and 39.02%
- Population Fragmented Nuclei (%) [3]: 1.33% and 1.84%
- Population Healthy Nuclei (%) [3]: 87.12% and 79.26%
- Population Hoechst High Intensity Objects (%) [3]: 0%
- Population Membrane Permeable-Phenotype (%) [3]: 0.43% and 0.58%
- Population Mitochondria Different-Phenotype (%) [3]: 0.43% and 4.07%
- Population Mitotic Cells (%) [3]: 63.93% and 60.98%
- Population Normal (%) [3]: 100%
- Population Pyknosed Nuclei (%) [3]: 11.55% and 18.89%
- Population Tubulin-Different-Phenotype (%) [3]: 0.22% and 0%
- Total Cell Count [3]: 528 and 217
- Population Apoptotic (%) [4]: 65.22% and 84.92%
- Population Fragmented Nuclei (%) [4]: 3.27% and 2.76%
- Population Healthy Nuclei (%) [4]: 7.74% and 10.34%
- Population Hoechst High Intensity Objects (%) [4]: 0%
- Population Membrane Permeable-Phenotype (%) [4]: 30.77% and 46.67%
- Population Mitochondria Different-Phenotype (%) [4]: 0% and 13.33%
- Population Mitotic Cells (%) [4]: 34.78% and 15.08%
- Population Normal (%) [4]: 100%
- Population Pyknosed Nuclei (%) [4]: 88.99% and 86.9%
- Population Tubulin-Different-Phenotype (%) [4]: 57.69% and 60%
- Total Cell Count [4]: 336 and 145
- Population Apoptotic (%) [5]: 48.86% and 64.44%
- Population Fragmented Nuclei (%) [5]: 5.03% and 2.12%
- Population Healthy Nuclei (%) [5]: 85.95% and 84.24%
- Population Hoechst High Intensity Objects (%) [5]: 0%
- Population Membrane Permeable-Phenotype (%) [5]: 1.31% and 2.52%
- Population Mitochondria Different-Phenotype (%) [5]: 0.12% and 2.16%
- Population Mitotic Cells (%) [5]: 51.14% and 35.56%
- Population Normal (%) [5]: 100%
- Population Pyknosed Nuclei (%) [5]: 9.03% and 13.64%
- Population Tubulin-Different-Phenotype (%) [5]: 1.07% and 1.44%
- Total Cell Count [5]: 975 and 330
- Population Apoptotic (%) [6]: 86.63% and 98.18%
- Population Fragmented Nuclei (%) [6]: 2.51% and 10.64%
- Population Healthy Nuclei (%) [6]: 38.87% and 50.35%
- Population Hoechst High Intensity Objects (%) [6]: 0%
- Population Membrane Permeable-Phenotype (%) [6]: 8.06% and 23.94%
- Population Mitochondria Different-Phenotype (%) [6]: 11.29% and 15.49%
- Population Normal (%) [6]: 100%
- Population Pyknosed Nuclei (%) [6]: 58.62% and 39.01%
- Population Tubulin-Different-Phenotype (%) [6]: 66.94% and 47.89%
- Total Cell Count [6]: 319 and 141

Compound: Cc1cc(C)cc(C(=O)NOCCCCCC(=O)NO)c1
- Population Apoptotic (%) [1]: 33.33% and 45.83%
- Population Fragmented Nuclei (%) [1]: 2.19% and 1.16%
- Population Healthy Nuclei (%) [1]: 82.02% and 84.97%
- Population Hoechst High Intensity Objects (%) [1]: 0%
- Population Membrane Permeable-Phenotype (%) [1]: 0.53% and 4.08%
- Population Mitochondria Different-Phenotype (%) [1]: 0.27% and 4.08%
- Population Mitotic Cells (%) [1]: 66.67% and 54.17%
- Population Normal (%) [1]: 100%
- Population Pyknosed Nuclei (%) [1]: 15.79% and 13.87%
- Population Tubulin-Different-Phenotype (%) [1]: 0.8% and 1.36%
- Total Cell Count [1]: 456 and 173
- Population Apoptotic (%) [2]: 27.78% and 30.23%
- Population Fragmented Nuclei (%) [2]: 2.46% and 2.56%
- Population Healthy Nuclei (%) [2]: 79.85% and 69.87%
- Population Hoechst High Intensity Objects (%) [2]: 0%
- Population Membrane Permeable-Phenotype (%) [2]: 1.23% and 4.59%
- Population Mitochondria Different-Phenotype (%) [2]: 0.31% and 9.17%
- Population Mitotic Cells (%) [2]: 72.22% and 69.77%
- Population Normal (%) [2]: 100%
- Population Pyknosed Nuclei (%) [2]: 17.69% and 27.56%
- Population Tubulin-Different-Phenotype (%) [2]: 2.46% and 1.83%
- Total Cell Count [2]: 407 and 156
- Population Apoptotic (%) [3]: 42.11% and 38.46%
- Population Fragmented Nuclei (%) [3]: 5.65% and 5.61%
- Population Healthy Nuclei (%) [3]: 59.88% and 61.22%
- Population Hoechst High Intensity Objects (%) [3]: 0%
- Population Membrane Permeable-Phenotype (%) [3]: 0.67% and 1.67%
- Population Mitochondria Different-Phenotype (%) [3]: 0.34% and 5%
- Population Mitotic Cells (%) [3]: 57.89% and 61.54%
- Population Normal (%) [3]: 100%
- Population Pyknosed Nuclei (%) [3]: 34.48% and 33.16%
- Population Tubulin-Different-Phenotype (%) [3]: 3.37% and 1.67%
- Total Cell Count [3]: 496 and 196
- Population Apoptotic (%) [4]: 36.05% and 42.86%
- Population Fragmented Nuclei (%) [4]: 8.75% and 10%
- Population Healthy Nuclei (%) [4]: 30.26% and 41.88%
- Population Hoechst High Intensity Objects (%) [4]: 0%
- Population Membrane Permeable-Phenotype (%) [4]: 0.78% and 10.45%
- Population Mitochondria Different-Phenotype (%) [4]: 0% and 4.48%
- Population Mitotic Cells (%) [4]: 63.95% and 57.14%
- Population Normal (%) [4]: 100%
- Population Pyknosed Nuclei (%) [4]: 60.99% and 48.12%
- Population Tubulin-Different-Phenotype (%) [4]: 3.12% and 11.94%
- Total Cell Count [4]: 423 and 160
- Population Apoptotic (%) [5]: 77.2% and 80.52%
- Population Fragmented Nuclei (%) [5]: 9.29% and 8.45%
- Population Healthy Nuclei (%) [5]: 55.56% and 55.4%
- Population Hoechst High Intensity Objects (%) [5]: 0.18% and 0%
- Population Membrane Permeable-Phenotype (%) [5]: 4.92% and 7.63%
- Population Mitochondria Different-Phenotype (%) [5]: 0.66% and 5.93%
- Population Mitotic Cells (%) [5]: 22.8% and 19.48%
- Population Normal (%) [5]: 99.82% and 100%
- Population Pyknosed Nuclei (%) [5]: 35.15% and 36.15%
- Population Tubulin-Different-Phenotype (%) [5]: 6.89% and 8.47%
- Total Cell Count [5]: 550 and 213
- Population Apoptotic (%) [6]: 79.12% and 92.94%
- Population Fragmented Nuclei (%) [6]: 3.39% and 4.58%
- Population Healthy Nuclei (%) [6]: 31.59% and 39.87%
- Population Hoechst High Intensity Objects (%) [6]: 0%
- Population Membrane Permeable-Phenotype (%) [6]: 15.7% and 31.15%
- Population Mitochondria Different-Phenotype (%) [6]: 0.83% and 3.28%
- Population Mitotic Cells (%) [6]: 20.88% and 7.06%
- Population Normal (%) [6]: 100%
- Population Pyknosed Nuclei (%) [6]: 65.01% and 55.56%
- Population Tubulin-Different-Phenotype (%) [6]: 44.63% and 32.79%
- Total Cell Count [6]: 383 and 153

Compound: Cc1c(CC(=O)O)c2cccnc2n1Cc1ccc(S(C)(=O)=O)cc1C(F)(F)F [FEVIPIPRANT]
- Population Apoptotic (%) [1]: 80% and 50%
- Population Fragmented Nuclei (%) [1]: 25% and 22%
- Population Healthy Nuclei (%) [1]: 64% and 72%
- Population Hoechst High Intensity Objects (%) [1]: 1%
- Population Membrane Permeable-Phenotype (%) [1]: 2% and 8%
- Population Mitochondria Different-Phenotype (%) [1]: 2% and 1%
- Population Mitotic Cells (%) [1]: 19% and 50%
- Population Normal (%) [1]: 98%
- Population Pyknosed Nuclei (%) [1]: 9% and 5%
- Population Tubulin-Different-Phenotype (%) [1]: 0% and 9%
- Total Cell Count [1]: 224 and 118
- Population Apoptotic (%) [2]: 90% and 100%
- Population Fragmented Nuclei (%) [2]: 27% and 22%
- Population Healthy Nuclei (%) [2]: 65% and 73%
- Population Hoechst High Intensity Objects (%) [2]: 2% and 0%
- Population Membrane Permeable-Phenotype (%) [2]: 3% and 8%
- Population Mitochondria Different-Phenotype (%) [2]: 0% and 3%
- Population Mitotic Cells (%) [2]: 9% and 0%
- Population Normal (%) [2]: 97% and 99%
- Population Pyknosed Nuclei (%) [2]: 7% and 3%
- Population Tubulin-Different-Phenotype (%) [2]: 1% and 4%
- Total Cell Count [2]: 287 and 116
- Population Apoptotic (%) [3]: 80% and 66%
- Population Fragmented Nuclei (%) [3]: 20% and 17%
- Population Healthy Nuclei (%) [3]: 71% and 74%
- Population Hoechst High Intensity Objects (%) [3]: 2% and 0%
- Population Membrane Permeable-Phenotype (%) [3]: 1% and 9%
- Population Mitochondria Different-Phenotype (%) [3]: 3% and 0%
- Population Mitotic Cells (%) [3]: 20% and 33%
- Population Normal (%) [3]: 97% and 100%
- Population Pyknosed Nuclei (%) [3]: 8%
- Population Tubulin-Different-Phenotype (%) [3]: 1% and 10%
- Total Cell Count [3]: 256 and 145
- Population Apoptotic (%) [4]: 96% and 100%
- Population Fragmented Nuclei (%) [4]: 20% and 12%
- Population Healthy Nuclei (%) [4]: 70% and 78%
- Population Hoechst High Intensity Objects (%) [4]: 0% and 1%
- Population Membrane Permeable-Phenotype (%) [4]: 5% and 8%
- Population Mitochondria Different-Phenotype (%) [4]: 3% and 2%
- Population Mitotic Cells (%) [4]: 3% and 0%
- Population Normal (%) [4]: 99% and 98%
- Population Pyknosed Nuclei (%) [4]: 8%
- Population Tubulin-Different-Phenotype (%) [4]: 3%
- Total Cell Count [4]: 326 and 119
- Population Apoptotic (%) [5]: 65% and 90%
- Population Fragmented Nuclei (%) [5]: 18% and 20%
- Population Healthy Nuclei (%) [5]: 71% and 67%
- Population Hoechst High Intensity Objects (%) [5]: 2%
- Population Membrane Permeable-Phenotype (%) [5]: 4% and 8%
- Population Mitochondria Different-Phenotype (%) [5]: 3% and 5%
- Population Normal (%) [5]: 97%
- Population Pyknosed Nuclei (%) [5]: 10% and 12%
- Population Tubulin-Different-Phenotype (%) [5]: 2% and 9%
- Total Cell Count [5]: 379 and 187
- Population Apoptotic (%) [6]: 91% and 100%
- Population Fragmented Nuclei (%) [6]: 17% and 15%
- Population Healthy Nuclei (%) [6]: 73% and 76%
- Population Hoechst High Intensity Objects (%) [6]: 1% and 3%
- Population Membrane Permeable-Phenotype (%) [6]: 4% and 5%
- Population Mitochondria Different-Phenotype (%) [6]: 3% and 1%
- Population Mitotic Cells (%) [6]: 8% and 0%
- Population Normal (%) [6]: 98% and 96%
- Population Pyknosed Nuclei (%) [6]: 8%
- Population Tubulin-Different-Phenotype (%) [6]: 3%
- Total Cell Count [6]: 408 and 158
